Results on 7 compounds are retold here after PubChem BioAssay AID2375 (NMMLSC, 2010).

One assay relates to Rac1. The assay can be described thus: cellular Cdc42/Rac1 GTP-loading by G-LISA – cell lysate, ELISA, panel, Ras-related GTPase inhibitor project, profiling panel (AID 2375). Conditions: NIH 3T3 cells, EGF-stimulated, PAK G-LISA active GTPase, stronger effect = lower value. The procedure, abridged: (§1)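 system = 3T3 lysates on PAK-coated wells | amount = equal cellular protein per well from snap-frozen lysates | reagent = EGF 10 ng/ml, with or without | dosing = compound at 1 and 10 µM | detection = colorimetric PAK-capture ELISA | evaluation = ng active GTPase per lysate, normalized to maximal EGF response | control set = EGF-stimulated and unstimulated lysates, GTPase standard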
For orientation: An ELISA detects its analyte on a solid surface through an enzyme-linked reagent.

The next assay relates to Cdc42. Described as above. Conditions: NIH 3T3 cells, EGF-stimulated, PAK G-LISA active GTPase, stronger effect = lower value. The procedure, abridged:
as §1

SMILES strings stand for the structures. Inconclusive results are not listed. The source made the active and inactive calls.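 How the source made its calls: active means compounds that lower growth-factor-driven active Cdc42 or Rac1 at 10 micromolar by more than 15 percent; inactive means the rest, inconclusive results apart.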

Consider `NS(=O)(=O)c1ccc(N2N=C(c3ccccc3)CC2c2ccc(Br)cc2)cc1` (centres undefined), for which the normalized active GTPase is 0.5 with Rac1 (active GTPase, at 1 µM); 0.47 in the assay with Rac1 (at 10 µM); 1.12 with Cdc42 (active GTPase, at 1 µM); 0.895 (inactive) with Cdc42 (at 10 µM).

In the case of `COc1ccc(C2CC(c3cccc(OC)c3)=NN2c2ccc(S(N)(=O)=O)cc2)cc1` (centres undefined), the normalized active GTPase is 0.442 in the assay on Cdc42 (active GTPase, at 1 µM) and 1.25 (inactive) with Cdc42 (at 10 µM).

Turning to `Cc1cccc(C2CC(c3ccccc3)=NN2c2ccc(S(N)(=O)=O)cc2)c1` (centres undefined), the normalized active GTPase in the assay on Rac1 (active GTPase, at 1 µM) is 1.09; in the assay on Rac1 (at 10 µM), 0.932 (inactive); in the assay with Cdc42 (active GTPase, at 1 µM) it was 0.979; with Cdc42 (at 10 µM), 0.726.

As to `COc1ccc(C2CC(c3ccccc3)=NN2c2ccc(S(N)(=O)=O)cc2)cc1` (centres undefined), the normalized active GTPase was 0.724 with Rac1 (active GTPase, at 1 µM); 0.612 in the assay on Rac1 (at 10 µM); 0.923 with Cdc42 (active GTPase, at 1 µM); 0.626 with Cdc42 (at 10 µM).

Regarding `Cc1ccc(C2CC(c3ccccc3)=NN2c2ccc(S(N)(=O)=O)cc2)cc1` (centres undefined), the normalized active GTPase with Rac1 (active GTPase, at 1 µM) was 0.782; in the assay with Rac1 (at 10 µM), 0.941 (inactive); in the assay with Cdc42 (active GTPase, at 1 µM), 0.994; with Cdc42 (at 10 µM) it was 0.667.

As for `COc1ccc(C2CC(c3ccccc3)=NN2c2ccc(S(N)(=O)=O)cc2)cc1OC` (centres undefined), the normalized active GTPase is 0.87 in the assay on Cdc42 (active GTPase, at 1 µM) and 0.856 (inactive) in the assay on Cdc42 (at 10 µM).

For the compound `NS(=O)(=O)c1ccc(N2N=C(c3ccccc3)CC2c2cccc(Br)c2)cc1` (centres undefined), the normalized active GTPase is 0.556 in the assay with Rac1 (active GTPase, at 1 µM); 0.691 in the assay on Rac1 (at 10 µM); 0.764 in the assay with Cdc42 (active GTPase, at 1 µM); 1.4 (inactive) in the assay on Cdc42 (at 10 µM).
